Assays:
[1] = Partition coefficient (logP); type: physicochemical; settings: octanol/water
Outline: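 Lipophilicity (log P) measured by 1-octanol-coated reversed-phase HPLC. The mobile phase is pH 7.4 PBS saturated with 1-octanol, run on RP-18 or C-18 packing. A second system is linked to the first through overlapping series. For the most lipophilic analogues that could not be detected, log P is calculated from Free-Wilson-derived substituent constants assuming additivity.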

[2] = Statistical significance, p values as compared to positive control by students t-test; NS=Not significant; type: ADME
Outline: (§1)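 Same arachidonic acid ear-edema model: 2 mg total topical dose in acetone, given 60 min before arachidonic acid, with 8 animals per group. Edema is measured by ear plug weight 1 h after arachidonic acid. p values come from Student's t-test against the concurrent arachidonic acid positive control. Thresholds are given as + (≤0.05) and so on.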

Mus musculus [3] = assay: Compound was tested for inhibition of arachidonic acid induced mouse ear edema at 2 mg of dose; type: functional
Outline: (§2)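 Mouse ear edema induced by arachidonic acid (dissolved in acetone at 100 mg/mL). Test agent is applied topically in acetone, 2 mg/0.02 mL per total dose, 60 min before arachidonic acid. Ear edema is read 1 h later as the weight gain of an 8-mm-diameter ear plug. It is compared with acetone-only and arachidonic acid-only controls run in the same experiment. n = 8 per group; percent inhibition is reported as mean.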

[4] = Statistical significance, p values as compared to positive control by students t-test; I=Insoluble; type: ADME; outline: as §1
Mus musculus [5] = assay: Compound was tested for inhibition of arachidonic acid induced mouse ear edema at 2 mg of dose; I=Insoluble; type: functional, organism-based; outline: as §2
[6] = Statistical significance (p value) compared to positive control by Students t-test; type: ADME; outline: as §1

Row | logP [1] | Significance [2] | Significance [4] | Significance [6] | Significance ([6]; read-out: Significance) | SMILES | Inhibition (Mus musculus [3]) [%] | inhibition (Mus musculus [5])
1 | 6.1 | Not Active |  |  |  | COc1c(OC)c(OC(=O)C(C)(C)C)c2c(Cl)cccc2c1OC(=O)C(C)(C)C | 6 | 
2 | 8.7 | Not Active |  |  |  | O=C(Oc1c(Oc2ccccc2)c(Oc2ccccc2)c(OC(=O)c2ccccc2)c2cc(Cl)ccc12)c1ccccc1 | -1 | 
3 | 5.8 |  | Insoluble |  |  | CCC(=O)Oc1c(Oc2ccccc2)c(Oc2ccccc2)c(OC(=O)CC)c2ccccc12 |  | Insoluble
4 | 6.4 |  |  | <= 0.05 |  | CCOc1c(OCC)c(OC(=O)C(C)C)c2cc(Cl)ccc2c1OC(=O)C(C)C | 11 | 
5 | 7.7 | Not Active |  |  |  | CCCC(=O)Oc1c(Oc2ccccc2)c(Oc2ccccc2)c(OC(=O)CCC)c2cc(Cl)ccc12 | -5 | 
6 | 3.44 |  |  | <= 0.001 |  | CCC(=O)Oc1c(OC)c(OC)c(OC(=O)CC)c2c(OC)cccc12 | 57 | 
7 | 2.39 |  |  | <= 0.05 |  | COc1c(OC)c(OC(C)=O)c2ccccc2c1OC(C)=O | 19 | 
8 | 6.1 | Not Active |  |  |  | COc1c(OC)c(OC(=O)C(C)(C)C)c2cc(C)ccc2c1OC(=O)C(C)(C)C | 11 | 
9 | 8.5 |  |  | <= 0.05 |  | CCCOc1c(OCCC)c(OC(=O)C(C)(C)C)c2cc(Cl)ccc2c1OC(=O)C(C)(C)C | 16 | 
10 | 7.5 |  |  | <= 0.01 |  | CCCOc1c(OCCC)c(OC(=O)C(C)C)c2cc(Cl)ccc2c1OC(=O)C(C)C | 28 | 
11 | 7.6 | Not Active |  |  |  | CCCOc1c(OCCC)c(OC(=O)CCC)c2cc(Cl)ccc2c1OC(=O)CCC | 2 | 
12 | 4.2 |  |  | <= 0.001 |  | CCC(=O)Oc1c(OC)c(OC)c(OC(=O)CC)c2cc(C)c(C)cc12 | 26 | 
13 | 5 | Not Active |  |  |  | COc1c(OC)c(OC(=O)C(C)C)c2c(C)cccc2c1OC(=O)C(C)C | 12 | 
14 | 4.3 |  |  | <= 0.001 |  | CCC(=O)Oc1c(OC)c(OC)c(OC(=O)CC)c2cc(Cl)ccc12 | 49 | 
15 | 4 |  |  | <= 0.001 |  | CCOc1c(OCC)c(OC(C)=O)c2cc(Cl)ccc2c1OC(C)=O | 38 | 
16 | 7.7 | Not Active |  |  |  | CC(C)C(=O)Oc1c(Oc2ccccc2)c(Oc2ccccc2)c(OC(=O)C(C)C)c2cc(Cl)ccc12 | 0 | 
17 | 3.9 |  |  | <= 0.001 |  | CCC(=O)Oc1c(OC)c(OC)c(OC(=O)CC)c2cc(C)ccc12 | 39 | 
18 | 2.43 |  |  | <= 0.01 |  | COc1c(OC)c(OC(C)=O)c2c(OC)cccc2c1OC(C)=O | 47 | 
19 | 3.9 |  |  | <= 0.01 |  | CCC(=O)Oc1c(OC)c(OC)c(OC(=O)CC)c2c(C)cccc12 | 24 | 
20 | 7.9 |  |  | <= 0.001 |  | CC(C)Oc1c(OC(C)C)c(OC(=O)C(C)(C)C)c2cc(Cl)ccc2c1OC(=O)C(C)(C)C | 26 | 

Row | logP [1] | Significance [2] | Significance [4] | Significance [6] | Significance ([6]; read-out: Significance) | SMILES | Inhibition (Mus musculus [3]) [%] | inhibition (Mus musculus [5])
21 | 5.3 |  |  | <= 0.001 |  | COc1c(OC)c(OC(=O)C(C)C)c2cc(C)c(C)cc2c1OC(=O)C(C)C | 21 | 
22 | 4.8 |  | Insoluble |  |  | CC(=O)Oc1c(Oc2ccccc2)c(Oc2ccccc2)c(OC(C)=O)c2ccccc12 |  | Insoluble
23 | 4.61 |  |  | <= 0.001 |  | COc1c(OC)c(OC(=O)C(C)C)c2ccccc2c1OC(=O)C(C)C | 53 | 
24 | 4.64 |  |  | <= 0.001 |  | CCCC(=O)Oc1c(OC)c(OC)c(OC(=O)CCC)c2ccccc12 | 59 | 
25 | 3.14 |  |  | <= 0.001 |  | COc1c(OC)c(OC(C)=O)c2cc(C)c(C)cc2c1OC(C)=O | 19 | 
26 | 3.16 | Not Active |  |  |  | COc1c(OC)c(OC(C)=O)c2c(Cl)cccc2c1OC(C)=O | 11 | 
27 | 3.28 |  |  | <= 0.01 |  | CCC(=O)Oc1c(OC)c(OC)c(OC(=O)CC)c2cc(OC)ccc12 | 49 | 
28 | 2.86 |  |  | <= 0.001 |  | COc1c(OC)c(OC(C)=O)c2cc(C)ccc2c1OC(C)=O | 40 | 
29 | 2.75 |  |  | <= 0.001 |  | COc1c(OC)c(OC(C)=O)c2cc(F)ccc2c1OC(C)=O | 40 | 
30 | 5.5 |  |  | <= 0.001 |  | CCCC(=O)Oc1c(OC)c(OC)c(OC(=O)CCC)c2cc(Cl)ccc12 | 58 | 
31 | 2.28 | Not Active |  |  |  | COc1c(OC)c(OC(C)=O)c2cc(C#N)ccc2c1OC(C)=O | 7 | 
32 | 6.7 |  |  | <= 0.05 |  | COc1c(OC)c(OC(=O)c2ccccc2)c2cc(Cl)ccc2c1OC(=O)c1ccccc1 | 18 | 
33 | 5.6 | Not Active |  |  |  | CC(=O)Oc1c(Oc2ccccc2)c(Oc2ccccc2)c(OC(C)=O)c2cc(Cl)ccc12 | 5 | 
34 | 5.6 |  |  | <= 0.01 |  | COc1c(OC)c(OC(=O)C(C)(C)C)c2c(OC)cccc2c1OC(=O)C(C)(C)C | 29 | 
35 | 5.4 | Not Active |  |  |  | COc1ccc2c(OC(=O)C(C)(C)C)c(OC)c(OC)c(OC(=O)C(C)(C)C)c2c1 | 3 | 
36 | 3.44 |  |  | <= 0.01 |  | CCC(=O)Oc1c(OC)c(OC)c(OC(=O)CC)c2ccccc12 | 33 | 
37 | 5.69 | Not Active |  |  |  | COc1c(OC)c(OC(=O)C(C)(C)C)c2ccccc2c1OC(=O)C(C)(C)C | 0 | 
38 | 4.2 |  |  | <= 0.001 |  | COc1c(OC)c(OC(C)=O)c2c(Sc3ccccc3)cccc2c1OC(C)=O | 42 | 
39 | 2.51 |  |  | <= 0.01 |  | COc1c(OC)c(OC(C)=O)c2c(C#N)cccc2c1OC(C)=O | 24 | 
40 | 6.4 |  |  | <= 0.001 |  | CCCOc1c(OCCC)c(OC(=O)CC)c2cc(Cl)ccc2c1OC(=O)CC | 30 | 

Row | logP [1] | Significance [2] | Significance [4] | Significance [6] | Significance ([6]; read-out: Significance) | SMILES | Inhibition (Mus musculus [3]) [%] | inhibition (Mus musculus [5])
41 | 6.5 | Not Active |  |  |  | COc1c(OC)c(OC(=O)C(C)(C)C)c2cc(C)c(C)cc2c1OC(=O)C(C)(C)C | 6 | 
42 | 5.4 |  |  | <= 0.01 |  | COc1c(OC)c(OC(=O)C(C)C)c2cc(Cl)ccc2c1OC(=O)C(C)C | 23 | 
43 | 5.2 |  |  | <= 0.001 |  | CCCOc1c(OCCC)c(OC(C)=O)c2cc(Cl)ccc2c1OC(C)=O | 50 | 
44 | 3.39 |  |  | <= 0.001 |  | COc1c(OC)c(OC(C)=O)c2cc(Br)ccc2c1OC(C)=O | 42 | 
45 |  | Not Active |  |  |  | CSc1c(SC)c(OC(C)=O)c2cc(Cl)ccc2c1OC(C)=O | -2 | 
46 | 5.2 |  |  | <= 0.001 |  | CCOc1c(OCC)c(OC(=O)CC)c2cc(Cl)ccc2c1OC(=O)CC | 50 | 
47 | 6.1 | Not Active |  |  |  | COc1c(OC)c(OC(=O)C(C)(C)C)c2c(C)cccc2c1OC(=O)C(C)(C)C | 10 | 
48 | 4.6 |  |  | <= 0.001 |  | CC(=O)Oc1c(OC(C)C)c(OC(C)C)c(OC(C)=O)c2cc(Cl)ccc12 | 19 | 
49 | 6.6 | Not Active |  |  |  | CCC(=O)Oc1c(Oc2ccccc2)c(Oc2ccccc2)c(OC(=O)CC)c2cc(Cl)ccc12 | -15 | 
50 | 2.39 |  |  | <= 0.001 |  | COc1ccc2c(OC(C)=O)c(OC)c(OC)c(OC(C)=O)c2c1 | 53 | 
51 | 7.4 |  |  | <= 0.001 |  | CCOc1c(OCC)c(OC(=O)C(C)(C)C)c2cc(Cl)ccc2c1OC(=O)C(C)(C)C | 19 | 
52 | 5.4 | Not Active |  |  |  | CCCC(=O)Oc1c(OC)c(OC)c(OC(=O)CCC)c2cc(C)c(C)cc12 | 14 | 
53 | 8.7 |  |  |  |  | CC(C)(C)C(=O)Oc1c(Oc2ccccc2)c(Oc2ccccc2)c(OC(=O)C(C)(C)C)c2cc(Cl)ccc12 |  | Insoluble
54 | 2.8 |  |  |  | < 0.001 | COc1c(OC)c(OC(C)=O)c2c(C)cccc2c1OC(C)=O | 22 | 
55 | 2 | Not Active |  |  |  | COc1c(OC)c(OC(C)=O)c2c(NC(C)=O)cccc2c1OC(C)=O | 6 | 
56 | 6.6 | Not Active |  |  |  | COc1c(OC)c(OC(=O)C(C)(C)C)c2cc(Cl)ccc2c1OC(=O)C(C)(C)C | 11 | 
57 | 5.9 |  |  | <= 0.01 |  | CCCCOc1c(OCCCC)c(OC(C)=O)c2cc(Cl)ccc2c1OC(C)=O | 23 | 
58 | 5.8 | Not Active |  |  |  | CCC(=O)Oc1c(OC(C)C)c(OC(C)C)c(OC(=O)CC)c2cc(Cl)ccc12 | 16 | 

Source: ChEMBL document CHEMBL1123347, “Topical nonsteroidal antipsoriatic agents. 1. 1,2,3,4-Tetraoxygenated naphthalene derivatives” (J Med Chem, 1986)
